Measurements reported in ChEMBL document CHEMBL4387775, “Minimum structural requirements for inhibitors of the zinc finger protein TRAF6” (Bioorg Med Chem Lett, 2019).
Active and inactive are the calls of the source. No cut-off for these calls is given here.

Key:
[1] = target: T1, TNF receptor-associated factor 6 (Homo sapiens) (UniProt Q9Y4K3); test: Inhibition of TRAF6 (unknown origin)-mediated NFkappaB activation expressed in human HeLaS3 cells harboring 3kappaB-tk-luc at 10 uM preincubated for 1 hr followed by Il1alpha-stimulation and measured after 3 hrs in presence of DTT by dual-luciferase reporter gene assay relative to control; type: cell-based
T1 sequence (whole entry): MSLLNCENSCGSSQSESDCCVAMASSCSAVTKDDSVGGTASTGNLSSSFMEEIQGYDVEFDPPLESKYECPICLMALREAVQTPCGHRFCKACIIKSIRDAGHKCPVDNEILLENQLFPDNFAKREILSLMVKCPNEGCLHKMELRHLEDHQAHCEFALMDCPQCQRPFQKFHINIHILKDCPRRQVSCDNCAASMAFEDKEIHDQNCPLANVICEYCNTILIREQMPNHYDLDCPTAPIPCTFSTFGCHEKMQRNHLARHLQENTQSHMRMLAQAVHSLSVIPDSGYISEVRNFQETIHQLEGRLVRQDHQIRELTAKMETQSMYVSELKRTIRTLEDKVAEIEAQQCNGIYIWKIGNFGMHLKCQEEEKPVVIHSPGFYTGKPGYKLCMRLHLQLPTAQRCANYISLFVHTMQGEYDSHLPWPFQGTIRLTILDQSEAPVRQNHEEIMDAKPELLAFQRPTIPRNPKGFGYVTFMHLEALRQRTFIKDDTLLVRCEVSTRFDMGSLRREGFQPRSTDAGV
Method in brief: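 Cells co-transfected with 3κB-tk-luc and pRL-Luc (β-actin-driven renilla), cultured 1 day, then given compound (10 μM) plus DTT (30 μM) for 1 h before IL-1α (10 ng/mL) stimulation for 3 h. Dual-luciferase read-out: κB-firefly signal normalized to renilla, reported as relative NF-κB activity.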

[2] = Prodrug conversion in human HeLaS3 assessed as NpSH formation at 10 uM; type: ADME, cell-based; conditions: hela s3, 10 µM
HeLa S3 = test: Cytotoxicity against human HeLaS3 cells assessed as reduction in cell viability at 10 uM measured after 8 hrs in presence of DTT by MTT assay relative to control; type: functional
Method in brief: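 Cells treated with compound at 10 μM together with DTT (30 μM), incubated 8 h, then viability read by MTT assay; shown as activity relative to control.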

[3] = target: T1, TNF receptor-associated factor 6 (Homo sapiens); test: Inhibition of TRAF6 (unknown origin)-mediated NFkappaB activation expressed in human HeLaS3 cells harboring 3kappaB-tk-luc at 10 uM preincubated for 1 hr followed by Il1alpha-stimulation and measured after 3 hrs by dual-luciferase reporter gene assay relative to control; type: cell-based
Method in brief: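 Cells co-transfected with 3κB-tk-luc (triple κB site driving firefly luciferase) and pRL-Luc (β-actin promoter driving renilla luciferase), cultured 1 day, given compound (10 μM) without DTT for 1 h, then stimulated with IL-1α (10 ng/mL) for 3 h. Lysates read by dual-luciferase assay; firefly signal normalized to renilla, expressed as relative NF-κB activity.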

inhibition [1] | Drug metabolism [2] | inhibition [3] | Compound | Activity (HeLa S3)
inactive | – | – | SCCNCc1ccccn1 | –
inactive | Metabolite_Detected | – | O=[N+]([O-])c1ccccc1SSCCNCc1cccc(CNCCSSc2ccccc2[N+](=O)[O-])c1 | –
– | Metabolite_Detected | – | O=[N+]([O-])c1ccccc1SSc1ccccc1[N+](=O)[O-] | –
78% | – | – | O=C(CCCC[C@@H]1SC[C@@H]2NC(=O)N[C@@H]21)NCCCCCCOC(=O)Nc1cc(CNCCS)nc(CNCCS)c1 | –
inactive | – | – | Sc1ccccc1NCc1ccccn1 | –
89% | Metabolite_Detected | 80% | CN(C)c1cc(CNCCSSc2ccccc2[N+](=O)[O-])nc(CNCCSSc2ccccc2[N+](=O)[O-])c1 | inactive
inactive | – | – | O=[N+]([O-])c1ccccc1S | 24%
inactive | – | – | CC(C)=CCC/C(C)=C/CC/C(C)=C/COC(=O)Nc1cc(CNCCS)nc(CNCCS)c1 | –
inactive | – | – | CCCCCCCCCCCCOC(=O)Nc1cc(CNCCS)nc(CNCCS)c1 | –
84% | Metabolite_Detected | 76% | O=[N+]([O-])c1ccccc1SSCCNCc1cccc(CNCCSSc2ccccc2[N+](=O)[O-])n1 | –
inactive | – | – | CN(C)c1ccnc(CNCCS)c1 | –
